Source: ChEMBL document CHEMBL4350961, “Discovery of Pyrrolo[3,2- d]pyrimidin-4-one Derivatives as a New Class of Potent and Cell-Active Inhibitors of P300/CBP-Associated Factor Bromodomain” (J Med Chem, 2019)
Activity calls are given as the source filed them. The calls are words filed in the database; no cut-off is given here.

Experiments:
[1] = molecular target: Bromodomain-containing protein 9 (Homo sapiens) (UniProt Q9H8M2); experiment: Binding affinity to human N-terminal His-tagged BRD9 assessed as change in melting temperature at 10 uM by SYPRO orange dye-based fluorescence assay
Outline: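 Thermal shift with His-tagged human bromodomain at 2 μM final in 10 mM HEPES pH 7.5, 500 mM NaCl. Compound at 10 μM final with 0.1% DMSO; SYPRO Orange at 1:1000. Equilibrated 3 min at 25 °C, then heated from 25 to 95 °C at 1 °C/min. Melting temperature shift taken from fluorescence; at least duplicate.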

[2] = molecular target: Bromodomain-containing protein 2 (Homo sapiens) (UniProt P25440); experiment: Binding affinity to human partial length BRD2 bromodomain 2 isoform 1 (E348 to D455 residues) expressed in bacterial expression system at 1 uM by BROMOscan assay
Outline: (§1)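 BROMOscan bromodomain cross-screen run by an outside service, compound at 1 µM against 32 recombinant bromodomains. Binding given as percent of control.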

[3] = molecular target: Histone acetyltransferase KAT2B (Homo sapiens, UniProt Q92831); experiment: Binding affinity to human partial length PCAF (G715 to D831 residues) expressed in bacterial expression system at 1 uM by BROMOscan assay; outline: as §1
[4] = molecular target: Activin receptor type-1-like (Homo sapiens) (UniProt P37023); experiment: Inhibition of recombinant human ALK1 (142 to end residues) at 10 uM using casein as substrate measured after 40 mins in presence of [gamma33P]ATP by scintillation counting method
Mus musculus = organism: Mus musculus; experiment: Inhibition of recombinant mouse ARG M982V/A562 mutant (27 to end residues) at 10 uM using EAIYAAPFAKKK as substrate measured after 40 mins in presence of [gamma33P]ATP by scintillation counting method
[5] = molecular target: Mitogen-activated protein kinase kinase kinase 5 (Homo sapiens) (UniProt Q99683); experiment: Inhibition of recombinant human ASK1 (649 to 946 residues) at 10 uM using myelin basic protein as substrate measured after 40 mins in presence of [gamma33P]ATP by scintillation counting method
[6] = molecular target: Protein-tyrosine kinase 6 (Homo sapiens) (UniProt Q13882); experiment: Inhibition of full-length recombinant human BRK at 10 uM using poly(Glu, Tyr) 4:1 as substrate measured after 40 mins in presence of [gamma33P]ATP by scintillation counting method
Protein-tyrosine kinase 6 (Homo sapiens), sequence (Q13882 whole entry, looked up): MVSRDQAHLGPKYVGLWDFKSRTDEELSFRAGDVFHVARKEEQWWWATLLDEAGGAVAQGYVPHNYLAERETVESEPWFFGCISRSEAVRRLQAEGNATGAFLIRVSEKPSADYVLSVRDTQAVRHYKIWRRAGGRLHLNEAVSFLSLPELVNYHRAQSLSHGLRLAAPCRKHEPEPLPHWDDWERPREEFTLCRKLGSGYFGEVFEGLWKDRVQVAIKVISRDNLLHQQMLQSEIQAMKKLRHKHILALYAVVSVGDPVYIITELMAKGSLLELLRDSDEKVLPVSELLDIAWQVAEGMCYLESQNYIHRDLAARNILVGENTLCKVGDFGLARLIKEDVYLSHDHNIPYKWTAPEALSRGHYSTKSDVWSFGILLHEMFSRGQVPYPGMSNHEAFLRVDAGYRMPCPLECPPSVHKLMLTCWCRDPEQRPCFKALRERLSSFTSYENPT
Outline: (§2)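 Kinase panel of 422 kinases screened by Eurofins KinaseProfiler at a single test-compound concentration of 10 µM.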

[7] = molecular target: Calcium/calmodulin-dependent protein kinase type II subunit gamma (Homo sapiens) (UniProt Q13555); experiment: Inhibition of recombinant full-length human CaMK2gamma (1 to 330 residues) at 10 uM using calmodulin as substrate measured after 40 mins in presence of [gamma33P]ATP by scintillation counting method
Calcium/calmodulin-dependent protein kinase type II subunit gamma (Homo sapiens), sequence (Q13555 whole entry, the tested form may be a part): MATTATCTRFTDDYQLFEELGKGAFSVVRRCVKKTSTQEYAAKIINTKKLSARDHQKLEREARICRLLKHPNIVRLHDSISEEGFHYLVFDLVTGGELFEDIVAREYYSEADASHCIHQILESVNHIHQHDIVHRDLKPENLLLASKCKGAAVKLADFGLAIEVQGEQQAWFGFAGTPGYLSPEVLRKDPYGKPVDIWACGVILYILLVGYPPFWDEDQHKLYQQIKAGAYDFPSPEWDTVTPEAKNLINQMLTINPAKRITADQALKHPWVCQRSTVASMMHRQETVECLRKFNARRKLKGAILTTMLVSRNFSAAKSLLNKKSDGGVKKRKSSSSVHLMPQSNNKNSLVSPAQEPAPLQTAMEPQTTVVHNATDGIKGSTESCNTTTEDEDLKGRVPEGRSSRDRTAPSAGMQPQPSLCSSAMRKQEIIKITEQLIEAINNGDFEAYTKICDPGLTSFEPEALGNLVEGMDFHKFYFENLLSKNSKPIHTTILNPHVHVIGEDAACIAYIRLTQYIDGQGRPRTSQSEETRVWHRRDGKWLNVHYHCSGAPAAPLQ

[8] = molecular target: CDK2/Cyclin A2 (Homo sapiens) (UniProt P24941+P20248); experiment: Inhibition of recombinant full-length human CDK2/cyclinA at 10 uM using histone H1 as substrate measured after 40 mins in presence of [gamma33P]ATP by scintillation counting method; type: protein-complex assay
[9] = molecular target: CDK3/Cyclin E (Homo sapiens) (UniProt P24864+Q00526); experiment: Inhibition of recombinant full-length human CDK3/cyclinE at 10 uM using histone H1 as substrate measured after 40 mins in presence of [gamma33P]ATP by scintillation counting method; type: protein-complex assay
[10] = molecular target: Tyrosine-protein kinase CSK (Homo sapiens) (UniProt P41240); experiment: Inhibition of full-length recombinant human CSK at 10 uM using poly(Glu, Tyr) 4:1 as substrate measured after 40 mins in presence of [gamma33P]ATP by scintillation counting method; outline: as §2
Tyrosine-protein kinase CSK (Homo sapiens), sequence (P41240 2-450 limits assumed): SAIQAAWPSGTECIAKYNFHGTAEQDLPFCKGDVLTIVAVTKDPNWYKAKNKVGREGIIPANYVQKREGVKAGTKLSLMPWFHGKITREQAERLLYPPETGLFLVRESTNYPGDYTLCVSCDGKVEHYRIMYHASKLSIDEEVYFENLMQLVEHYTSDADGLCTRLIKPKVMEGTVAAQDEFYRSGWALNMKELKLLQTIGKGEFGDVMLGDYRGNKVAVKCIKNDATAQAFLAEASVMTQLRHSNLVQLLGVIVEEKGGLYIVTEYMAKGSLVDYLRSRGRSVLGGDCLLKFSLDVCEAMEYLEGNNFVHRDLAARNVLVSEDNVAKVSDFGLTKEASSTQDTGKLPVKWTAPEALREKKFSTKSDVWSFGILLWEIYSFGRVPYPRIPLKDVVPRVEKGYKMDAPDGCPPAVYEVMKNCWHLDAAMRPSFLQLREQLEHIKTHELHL

[11] = molecular target: Ephrin type-B receptor 1 (Homo sapiens) (UniProt P54762); experiment: Inhibition of recombinant human EphB1 (564 to end residues) at 10 uM using KVEKIGEGTYGVVYK as substrate measured after 40 mins in presence of [gamma33P]ATP by scintillation counting method
Ephrin type-B receptor 1 (Homo sapiens), sequence (P54762 whole entry): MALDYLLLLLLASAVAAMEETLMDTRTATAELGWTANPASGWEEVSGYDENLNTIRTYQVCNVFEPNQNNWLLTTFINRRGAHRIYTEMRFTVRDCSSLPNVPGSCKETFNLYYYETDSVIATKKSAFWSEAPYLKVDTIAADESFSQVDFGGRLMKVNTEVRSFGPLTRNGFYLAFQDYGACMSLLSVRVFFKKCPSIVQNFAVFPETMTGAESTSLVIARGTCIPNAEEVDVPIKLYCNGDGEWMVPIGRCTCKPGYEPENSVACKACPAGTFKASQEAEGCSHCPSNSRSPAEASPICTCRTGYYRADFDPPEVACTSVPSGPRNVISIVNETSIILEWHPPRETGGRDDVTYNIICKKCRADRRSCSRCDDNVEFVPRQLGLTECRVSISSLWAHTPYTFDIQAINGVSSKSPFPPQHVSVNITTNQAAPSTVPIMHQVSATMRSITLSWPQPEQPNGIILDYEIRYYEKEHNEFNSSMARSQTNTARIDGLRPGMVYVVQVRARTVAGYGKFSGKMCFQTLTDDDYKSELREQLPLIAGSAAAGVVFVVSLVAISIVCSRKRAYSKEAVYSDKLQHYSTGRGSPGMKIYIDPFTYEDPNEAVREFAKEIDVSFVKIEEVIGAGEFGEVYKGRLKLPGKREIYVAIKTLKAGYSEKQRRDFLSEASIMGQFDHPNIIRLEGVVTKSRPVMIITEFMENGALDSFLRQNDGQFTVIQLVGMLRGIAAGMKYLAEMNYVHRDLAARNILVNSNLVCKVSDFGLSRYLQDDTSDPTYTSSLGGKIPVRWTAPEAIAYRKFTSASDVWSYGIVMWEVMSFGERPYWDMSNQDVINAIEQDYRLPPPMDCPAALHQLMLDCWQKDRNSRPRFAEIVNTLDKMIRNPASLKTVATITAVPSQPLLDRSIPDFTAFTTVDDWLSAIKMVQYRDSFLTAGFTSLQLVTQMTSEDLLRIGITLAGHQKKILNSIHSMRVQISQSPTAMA

[12] = molecular target: Tyrosine-protein kinase Fes/Fps (Homo sapiens) (UniProt P07332); experiment: Inhibition of recombinant human FES (2 to end residues) at 10 uM using poly(Glu, Tyr) 4:1 as substrate measured after 40 mins in presence of [gamma33P]ATP by scintillation counting method
[13] = molecular target: Inhibitor of nuclear factor kappa-B kinase subunit epsilon (Homo sapiens) (UniProt Q14164); experiment: Inhibition of recombinant full-length human IKKepsilon at 10 uM using casein as substrate measured after 40 mins in presence of [gamma33P]ATP by scintillation counting method
Inhibitor of nuclear factor kappa-B kinase subunit epsilon (Homo sapiens), sequence (Q14164 whole entry): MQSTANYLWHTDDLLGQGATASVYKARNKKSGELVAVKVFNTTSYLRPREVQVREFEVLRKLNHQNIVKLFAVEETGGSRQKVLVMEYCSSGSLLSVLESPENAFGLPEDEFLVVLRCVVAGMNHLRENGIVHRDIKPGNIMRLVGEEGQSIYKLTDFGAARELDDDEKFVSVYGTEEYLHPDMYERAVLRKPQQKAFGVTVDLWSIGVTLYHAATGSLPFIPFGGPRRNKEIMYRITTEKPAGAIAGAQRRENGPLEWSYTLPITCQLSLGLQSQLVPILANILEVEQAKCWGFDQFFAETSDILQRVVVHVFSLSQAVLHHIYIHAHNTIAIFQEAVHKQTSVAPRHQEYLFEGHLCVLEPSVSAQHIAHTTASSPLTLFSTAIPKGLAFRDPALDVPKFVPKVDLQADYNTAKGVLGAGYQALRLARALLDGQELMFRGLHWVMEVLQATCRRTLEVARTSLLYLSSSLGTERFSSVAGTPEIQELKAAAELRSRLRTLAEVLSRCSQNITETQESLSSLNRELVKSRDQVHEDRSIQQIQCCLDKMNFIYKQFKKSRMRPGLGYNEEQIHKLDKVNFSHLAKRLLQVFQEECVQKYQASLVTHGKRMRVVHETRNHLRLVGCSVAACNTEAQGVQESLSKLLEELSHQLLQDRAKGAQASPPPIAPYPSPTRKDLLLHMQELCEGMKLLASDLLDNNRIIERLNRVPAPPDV

[14] = molecular target: Serine/threonine-protein kinase STK11 (Homo sapiens) (UniProt Q15831); experiment: Inhibition of recombinant full-length human LKB1 at 10 uM using LSNLYHQGKFLQTFCGSPLYRRR as substrate measured after 40 mins in presence of [gamma33P]ATP by scintillation counting method
[15] = molecular target: Serine/threonine-protein kinase 10 (Homo sapiens) (UniProt O94804); experiment: Inhibition of recombinant human LOK (1 to 348 residues) at 10 uM using RLGRDKYKTLRQIRQ as substrate measured after 40 mins in presence of [gamma33P]ATP by scintillation counting method
Homo sapiens = organism: Homo sapiens; experiment: Inhibition of recombinant human MAPKAPK2 A399G mutant (46 to end residues) at 10 uM using KKLNRTLSVA as substrate measured after 40 mins in presence of [gamma33P]ATP by scintillation counting method
[16] = molecular target: Ribosomal protein S6 kinase alpha-5 (Homo sapiens) (UniProt O75582); experiment: Inhibition of recombinant human MSK1 (2 to end residues) at 10 uM using GRPRTSSFAEGKK as substrate measured after 40 mins in presence of [gamma33P]ATP by scintillation counting method
[17] = molecular target: Serine/threonine-protein kinase 38-like (Homo sapiens) (UniProt Q9Y2H1); experiment: Inhibition of recombinant human NDR2 (83 to end residues) at 10 uM using RSRSRSRSRSRSRSR as substrate measured after 40 mins in presence of [gamma33P]ATP by scintillation counting method
[18] = molecular target: Macrophage-stimulating protein receptor (Homo sapiens) (UniProt Q04912); experiment: Inhibition of human Ron (983 to end residues) using GGMEDIYFEFMGGKKK as substrate measured after 40 mins in presence of [gamma33P]ATP by scintillation counting method; outline: as §2
Macrophage-stimulating protein receptor (Homo sapiens), sequence (Q04912 25-304 limits assumed): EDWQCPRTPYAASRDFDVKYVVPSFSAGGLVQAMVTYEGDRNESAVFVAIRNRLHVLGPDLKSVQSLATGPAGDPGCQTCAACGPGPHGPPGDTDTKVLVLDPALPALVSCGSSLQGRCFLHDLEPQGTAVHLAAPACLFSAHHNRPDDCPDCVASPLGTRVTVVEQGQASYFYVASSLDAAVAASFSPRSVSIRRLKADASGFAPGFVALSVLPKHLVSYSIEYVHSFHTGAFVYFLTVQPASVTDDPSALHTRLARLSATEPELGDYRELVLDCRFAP
Macrophage-stimulating protein receptor (Homo sapiens), sequence (Q04912 310-1400 limits assumed): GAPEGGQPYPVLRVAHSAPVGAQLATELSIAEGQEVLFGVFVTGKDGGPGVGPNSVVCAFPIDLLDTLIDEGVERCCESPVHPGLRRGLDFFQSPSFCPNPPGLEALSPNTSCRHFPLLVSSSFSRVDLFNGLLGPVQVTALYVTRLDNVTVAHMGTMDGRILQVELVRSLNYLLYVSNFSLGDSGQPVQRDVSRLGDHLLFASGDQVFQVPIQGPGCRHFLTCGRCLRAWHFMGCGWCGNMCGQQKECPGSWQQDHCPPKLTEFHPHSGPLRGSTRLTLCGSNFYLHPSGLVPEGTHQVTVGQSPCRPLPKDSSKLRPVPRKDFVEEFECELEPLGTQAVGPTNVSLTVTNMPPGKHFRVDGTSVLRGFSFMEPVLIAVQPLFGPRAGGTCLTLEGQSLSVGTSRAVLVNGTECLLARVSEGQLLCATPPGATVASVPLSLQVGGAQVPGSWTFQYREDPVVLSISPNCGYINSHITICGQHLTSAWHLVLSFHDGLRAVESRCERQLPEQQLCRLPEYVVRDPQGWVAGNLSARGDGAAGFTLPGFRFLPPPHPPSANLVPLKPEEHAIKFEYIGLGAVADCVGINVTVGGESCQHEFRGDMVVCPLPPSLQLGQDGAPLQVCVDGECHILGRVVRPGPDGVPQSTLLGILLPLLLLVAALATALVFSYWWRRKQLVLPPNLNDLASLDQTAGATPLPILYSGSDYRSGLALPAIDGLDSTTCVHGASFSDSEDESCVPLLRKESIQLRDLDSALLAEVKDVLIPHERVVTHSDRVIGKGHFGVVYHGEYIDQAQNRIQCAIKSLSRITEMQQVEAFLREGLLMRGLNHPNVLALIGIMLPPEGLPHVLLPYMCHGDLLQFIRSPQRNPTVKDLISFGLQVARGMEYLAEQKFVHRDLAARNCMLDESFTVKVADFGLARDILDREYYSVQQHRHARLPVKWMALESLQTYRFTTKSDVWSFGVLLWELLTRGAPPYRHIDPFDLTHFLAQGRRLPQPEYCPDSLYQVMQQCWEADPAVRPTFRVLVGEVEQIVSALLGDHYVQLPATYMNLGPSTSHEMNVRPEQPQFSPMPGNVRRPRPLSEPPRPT

[19] = test system: Serine/threonine-protein kinase Sgk2 (Homo sapiens), Q9HBY8 [S416D]; experiment: Inhibition of recombinant human SGK2 S416D mutant (54 to end residues) at 10 uM using GRPRTSSFAEGKK as substrate measured after 40 mins in presence of [gamma33P]ATP by scintillation counting method
Serine/threonine-protein kinase Sgk2 (Homo sapiens), Q9HBY8 [S416D], sequence (Q9HBY8 1-367 with tags or gaps S416D): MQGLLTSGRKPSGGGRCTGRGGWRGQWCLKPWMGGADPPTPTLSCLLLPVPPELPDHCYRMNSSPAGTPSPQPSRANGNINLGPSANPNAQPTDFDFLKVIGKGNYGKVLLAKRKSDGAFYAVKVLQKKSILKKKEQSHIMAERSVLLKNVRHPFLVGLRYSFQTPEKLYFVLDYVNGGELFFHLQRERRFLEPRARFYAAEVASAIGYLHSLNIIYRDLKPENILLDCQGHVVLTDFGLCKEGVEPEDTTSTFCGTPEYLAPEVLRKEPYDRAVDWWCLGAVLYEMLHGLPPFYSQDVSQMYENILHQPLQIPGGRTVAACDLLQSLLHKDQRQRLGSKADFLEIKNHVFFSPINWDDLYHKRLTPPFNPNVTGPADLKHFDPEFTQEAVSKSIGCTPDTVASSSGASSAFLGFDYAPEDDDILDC

[20] = molecular target: Serine-protein kinase ATM (Homo sapiens) (UniProt Q13315); experiment: Inhibition of recombinant full-length human ATM at 10 uM using GST-cMyc-p53 as substrate measured after 40 mins by ELISA
[21] = molecular target: G protein-coupled receptor kinase 5 (Homo sapiens) (UniProt P34947); experiment: Inhibition of recombinant full-length human GRK5 at 10 uM using casein as substrate measured after 40 mins in presence of [gamma33P]ATP by scintillation counting method

Structure (SMILES): CN1C[C@H](Nc2nc3cc[nH]c3c(=O)n2C)C[C@H](c2ccc3c(c2)OCCO3)C1
- ΔTm [1]: 2.1 °C
- Activity [2]: inactive
- Activity [3]: Active
- inhibition [4]: inactive
- inhibition (Mus musculus): inactive
- inhibition [5]: inactive
- inhibition [6]: inactive
- inhibition [7]: inactive
- inhibition [8]: inactive
- inhibition [9]: inactive
- inhibition [10]: inactive
- inhibition [11]: inactive
- inhibition [12]: inactive
- inhibition [13]: inactive
- inhibition [14]: inactive
- inhibition [15]: inactive
- inhibition (Homo sapiens): inactive
- inhibition [16]: inactive
- inhibition [17]: inactive
- inhibition [18]: inactive
- inhibition [19]: inactive
- inhibition [20]: inactive
- inhibition [21]: inactive
